Test results from ChEMBL document CHEMBL3232883, “Triaryl-substituted Schiff bases are high-affinity subtype-selective ligands for the estrogen receptor” (J Med Chem, 2014).
Activity calls are given as the source filed them. The calls are words filed in the database; no cut-off is given here.

Columns and labels:
Estrogen receptor beta [1] = target: T1, Estrogen receptor beta (Homo sapiens, UniProt Q92731); assay: Displacement of [3H]-estradiol from human full-length ERbeta after 18 to 24 hrs by competitive radiometric binding assay relative to estradiol
T1 sequence (Q92731 whole entry): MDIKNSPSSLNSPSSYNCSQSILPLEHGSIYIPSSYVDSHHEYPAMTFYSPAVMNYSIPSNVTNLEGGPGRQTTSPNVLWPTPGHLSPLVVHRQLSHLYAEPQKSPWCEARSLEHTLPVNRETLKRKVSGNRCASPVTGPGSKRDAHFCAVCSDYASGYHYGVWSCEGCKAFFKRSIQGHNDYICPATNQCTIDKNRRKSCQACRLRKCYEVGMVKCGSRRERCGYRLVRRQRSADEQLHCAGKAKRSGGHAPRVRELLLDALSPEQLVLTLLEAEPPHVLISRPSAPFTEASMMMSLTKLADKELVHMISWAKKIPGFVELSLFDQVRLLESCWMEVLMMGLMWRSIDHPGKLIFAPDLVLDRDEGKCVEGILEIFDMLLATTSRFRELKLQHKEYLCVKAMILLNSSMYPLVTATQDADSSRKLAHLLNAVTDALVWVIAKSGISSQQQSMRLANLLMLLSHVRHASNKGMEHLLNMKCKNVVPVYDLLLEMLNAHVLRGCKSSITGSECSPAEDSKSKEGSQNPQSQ

[2] = target: T2, Estrogen receptor (Homo sapiens) (UniProt P03372); assay: Displacement of [3H]-estradiol from human full-length ERalpha after 18 to 24 hrs by competitive radiometric binding assay relative to estradiol
T2 sequence (whole entry): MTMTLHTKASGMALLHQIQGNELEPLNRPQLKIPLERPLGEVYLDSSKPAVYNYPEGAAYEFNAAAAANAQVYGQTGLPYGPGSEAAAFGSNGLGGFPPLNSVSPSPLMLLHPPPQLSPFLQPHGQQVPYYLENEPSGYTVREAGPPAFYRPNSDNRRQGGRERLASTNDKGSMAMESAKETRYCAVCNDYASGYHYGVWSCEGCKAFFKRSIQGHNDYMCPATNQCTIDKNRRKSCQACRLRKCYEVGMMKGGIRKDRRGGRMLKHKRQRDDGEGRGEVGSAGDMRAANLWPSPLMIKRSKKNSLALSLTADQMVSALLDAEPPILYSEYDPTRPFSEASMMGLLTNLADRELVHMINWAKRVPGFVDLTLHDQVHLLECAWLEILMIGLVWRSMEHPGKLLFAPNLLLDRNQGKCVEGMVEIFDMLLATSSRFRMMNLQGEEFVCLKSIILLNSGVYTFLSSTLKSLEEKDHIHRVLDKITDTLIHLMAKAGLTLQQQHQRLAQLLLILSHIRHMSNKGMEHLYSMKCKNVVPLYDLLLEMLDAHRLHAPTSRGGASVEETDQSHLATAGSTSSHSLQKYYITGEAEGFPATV

Homo sapiens = species on record: Homo sapiens; assay: Selectivity ratio of RBA for human full length ERbeta to RBA for human full-length ERalpha
Estrogen receptor beta [3] = target: T1, Estrogen receptor beta; assay: Agonist activity at ERbeta (unknown origin) expressed in human HepG2 cells assessed as transcriptional activation after 24 hrs by ERE-luciferase reporter gene assay relative to 17beta-estradiol; assay type: cell-based
In short: (§1)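 HepG2 cells were cotransfected with a 3×ERE-luciferase reporter (10 μg) plus an ERα or ERβ expression vector (1.6 μg) per 10 cm dish. The next day they were replated at 20 000 cells/well in phenol red-free medium with 10% charcoal-dextran-stripped FBS and held overnight. Cells were then dosed over a 12-point range of 10 μM to 100 pM. Luciferase was read after 24 h, with DMSO set as 0% and the top of the E2 curve as 100%.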

Estrogen receptor beta [4] = target: T1, Estrogen receptor beta; assay: Antagonist activity at ERbeta (unknown origin) expressed in human HepG2 cells assessed as inhibition of 17beta-estradiol-induced transcriptional activation after 24 hrs by ERE-luciferase reporter gene assay; assay type: cell-based
In short: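 ERβ-transfected, steroid-deprived HepG2 cells carrying a 3×ERE-luciferase reporter were co-treated with 10 nM estradiol and test ligand over a range of 10 μM to 100 pM. Luciferase was read after 24 h, with each plate normalized to DMSO (0%) and the maximal E2 response (100%). IC50 and % efficacy were derived from the dose curves.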

HepG2 = assay: Agonist activity at ERalpha (unknown origin) harboring N-terminal AF1 domain deleted mutant expressed in human HepG2 cells assessed as transcriptional activation after 24 hrs by ERE-luciferase reporter gene assay; assay type: cell-based
Estrogen receptor = target: T3, Estrogen receptor (Homo sapiens, UniProt P03372); assay: Agonist activity at ERalpha (unknown origin) expressed in human HepG2 cells assessed as transcriptional activation after 24 hrs by ERE-luciferase reporter gene assay; assay type: cell-based
T3 sequence (P03372 whole entry): T2 sequence (whole entry)
In short: (§2)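 HepG2 cells were grown in DMEM with 10% FBS and transfected with a 3×ERE-luciferase reporter plus an ERα or ERβ expression vector. The next day cells were moved to phenol red-free medium with 10% charcoal-dextran-stripped FBS, plated at 20 000 cells/well and left overnight. Ligand was then added as a 12-point dose curve from 10 μM to 100 pM. Luciferase was read after 24 h, normalized to DMSO as 0% and the top of the E2 curve as 100%.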

[5] = target: T2, Estrogen receptor (Homo sapiens); assay: Agonist activity at ERalpha (unknown origin) expressed in human HepG2 cells assessed as transcriptional activation after 24 hrs by ERE-luciferase reporter gene assay relative to 17beta-estradiol; assay type: cell-based; in short: as §1
[6] = target: T2, Estrogen receptor (Homo sapiens); assay: Antagonist activity at ERalpha (unknown origin) expressed in human HepG2 cells assessed as inhibition of transcriptional activation after 24 hrs by ERE-luciferase reporter gene assay relative to 17beta-estradiol; assay type: cell-based
In short: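 Antagonist mode used HepG2 cells cotransfected with a 3×ERE-luciferase reporter plus an ERα expression vector and steroid-deprived in phenol red-free medium with 10% charcoal-dextran-stripped FBS. Cells received 10 nM estradiol together with increasing compound concentrations across a 10 μM to 100 pM dose curve. Luciferase was measured after 24 h and normalized to DMSO (0%) and the top of the E2 curve (100%).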

Estrogen receptor beta [7] = target: T1, Estrogen receptor beta; assay: Agonist activity at ERbeta (unknown origin) expressed in human HepG2 cells assessed as transcriptional activation after 24 hrs by ERE-luciferase reporter gene assay; assay type: cell-based; in short: as §2

SMILES: C/C(=N\c1ccc(O)cc1)c1ccc(O)cc1
- RBA (Estrogen receptor beta [1]): < 3%
- RBA [2]: < 3%

SMILES: Oc1ccc(C(=Nc2ccc(Br)cc2)c2ccc(O)cc2)cc1
- Selectivity ratio (Homo sapiens): 2.3
- Efficacy (Estrogen receptor beta [3]): 11%
- RBA (Estrogen receptor beta [1]): 94.1%
- IC50 (Estrogen receptor beta [4]): 6 nM
- Activity (HepG2): inactive
- EC50 (Estrogen receptor): 1 nM
- RBA [2]: 41.5%
- Efficacy [5]: 105%
- Efficacy [6]: 128%

SMILES: Oc1ccc(/C(=N\c2ccccc2Cl)c2ccc(O)cc2O)cc1
- Selectivity ratio (Homo sapiens): 0.8
- Efficacy (Estrogen receptor beta [3]): 54%
- RBA (Estrogen receptor beta [1]): 77.9%
- IC50 (Estrogen receptor beta [4]): 6 nM
- Activity (HepG2): inactive
- EC50 (Estrogen receptor): 0.1 nM
- RBA [2]: 96.7%
- Efficacy [5]: 113%
- Efficacy [6]: 136%

SMILES: COc1ccc(N=C(c2ccc(O)cc2)c2ccc(O)cc2)cc1
- Selectivity ratio (Homo sapiens): 0.9
- RBA (Estrogen receptor beta [1]): 3.98%
- RBA [2]: 4.41%

SMILES: Oc1ccc(/C(=N\c2ccc(F)cc2)c2ccc(O)cc2O)cc1
- Selectivity ratio (Homo sapiens): 1.3
- Efficacy (Estrogen receptor beta [3]): 23%
- RBA (Estrogen receptor beta [1]): 27.7%
- IC50 (Estrogen receptor beta [4]): 139 nM
- Activity (HepG2): inactive
- EC50 (Estrogen receptor): 10 nM
- RBA [2]: 21.1%
- Efficacy [5]: 108%
- Efficacy [6]: 124%

SMILES: Cc1cccc(N=C(c2ccc(O)cc2)c2ccc(O)cc2)c1
- Selectivity ratio (Homo sapiens): 5.2
- Efficacy (Estrogen receptor beta [3]): 13%
- RBA (Estrogen receptor beta [1]): 69.2%
- IC50 (Estrogen receptor beta [4]): 41 nM
- Activity (HepG2): inactive
- EC50 (Estrogen receptor): 5 nM
- RBA [2]: 13.2%
- Efficacy [5]: 109%
- Efficacy [6]: 93%

SMILES: Oc1ccc(/N=C(\c2ccc(O)cc2)c2ccc(O)cc2O)cc1
- Selectivity ratio (Homo sapiens): 0.5
- Efficacy (Estrogen receptor beta [3]): 51%
- RBA (Estrogen receptor beta [1]): 1.23%
- IC50 (Estrogen receptor beta [4]): 417 nM
- Activity (HepG2): inactive
- EC50 (Estrogen receptor): 7 nM
- RBA [2]: 2.25%
- Efficacy [5]: 97%
- Efficacy [6]: 108%

SMILES: Oc1ccc(N=C(c2ccc(O)cc2)c2ccc(O)cc2)cc1
- Selectivity ratio (Homo sapiens): 0.5
- Efficacy (Estrogen receptor beta [3]): 16%
- RBA (Estrogen receptor beta [1]): 0.99%
- IC50 (Estrogen receptor beta [4]): 300 nM
- EC50 (Estrogen receptor beta [7]): 332 nM
- Activity (HepG2): inactive
- EC50 (Estrogen receptor): 14 nM
- RBA [2]: 1.86%
- Efficacy [5]: 95%
- Efficacy [6]: 111%

SMILES: Cc1cccc(C)c1N=C(c1ccc(O)cc1)c1ccc(O)cc1
- Selectivity ratio (Homo sapiens): 1.9
- RBA (Estrogen receptor beta [1]): 2.91%
- RBA [2]: 1.56%

SMILES: Oc1ccc(C(=Nc2cccc(Cl)c2)c2ccc(O)cc2)cc1
- Selectivity ratio (Homo sapiens): 2.5
- Efficacy (Estrogen receptor beta [3]): 10%
- RBA (Estrogen receptor beta [1]): 114%
- IC50 (Estrogen receptor beta [4]): 16 nM
- Activity (HepG2): inactive
- EC50 (Estrogen receptor): 10 nM
- RBA [2]: 41.8%
- Efficacy [5]: 102%
- Efficacy [6]: 109%

SMILES: Cc1ccccc1N=C(c1ccc(O)cc1)c1ccc(O)cc1
- Selectivity ratio (Homo sapiens): 2.8
- Efficacy (Estrogen receptor beta [3]): 8%
- RBA (Estrogen receptor beta [1]): 116%
- IC50 (Estrogen receptor beta [4]): 6 nM
- Activity (HepG2): inactive
- EC50 (Estrogen receptor): 7 nM
- RBA [2]: 40.6%
- Efficacy [5]: 103%
- Efficacy [6]: 149%

SMILES: Oc1ccc(C(=Nc2ccccc2)c2ccc(O)cc2)cc1
- Selectivity ratio (Homo sapiens): 2.2
- Efficacy (Estrogen receptor beta [3]): 34%
- RBA (Estrogen receptor beta [1]): 31.5%
- IC50 (Estrogen receptor beta [4]): 13 nM
- EC50 (Estrogen receptor): 3 nM
- RBA [2]: 14.1%
- Efficacy [5]: 110%
- Efficacy [6]: 126%

SMILES: COc1ccc(/N=C(\c2ccc(O)cc2)c2ccc(O)cc2O)cc1
- Selectivity ratio (Homo sapiens): 0.5
- Efficacy (Estrogen receptor beta [3]): 38%
- RBA (Estrogen receptor beta [1]): 5.33%
- EC50 (Estrogen receptor beta [7]): 276 nM
- EC50 (Estrogen receptor): 17 nM
- RBA [2]: 10.5%
- Efficacy [5]: 102%
- Efficacy [6]: 102%

SMILES: Cc1ccc(N=C(c2ccc(O)cc2)c2ccc(O)cc2)cc1
- Selectivity ratio (Homo sapiens): 2
- Efficacy (Estrogen receptor beta [3]): 7%
- RBA (Estrogen receptor beta [1]): 20.1%
- IC50 (Estrogen receptor beta [4]): 45 nM
- Activity (HepG2): inactive
- RBA [2]: 10%
